The values below come from article PMC6039301 (Journal of medicinal chemistry, 2017).

Experiment [1] concerns ER-positive MCF-7 breast cancer cells. Put plainly: Cell proliferation assay. The experiment is classed as cell-based. The following applies: for IC50: Homo sapiens, MCF7, read-out: IC50 antiproliferative activity; for Cell proliferation (CP), percent of vehicle control (antiproliferative efficacy): MCF-7, 3 μM, 6 days, maximum suppression ca. 20%.
Experiment [2] relates to ERα levels in MCF-7 breast cancer cells. Briefly: In-cell western assay for ERα level. Format: cell-based. Conditions: MCF-7, 3 μM, 24 h. The essentials:
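MCF-7 cells seeded at 3000 cells/well, exposed to test compound at a single 3 μM concentration for 24 h. Cells fixed in 4% formaldehyde, permeabilized with 0.1% Triton X-100, blocked, then probed overnight at 4 °C with rabbit anti-ERα (HC-20). IRDye 800 secondary and Cell Tag 700 were used, with ERα signal normalized to Cell Tag. Reported as percent of vehicle; mean of ≥3 independent experiments.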

Experiment [3] relates to ERα levels. Briefly: Western blot analysis of ERα. The experiment is classed as cell-based. The following applies: 3×10^−6 M, 24 h (Figure 6B). The essentials:
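Cells treated 24 h with test compound at 3×10−10, 3×10−8 or 3×10−6 M; E2 (1×10−8 M) and tamoxifen (3×10−6 M) were reference treatments. Whole-cell extracts made with protease and phosphatase inhibitors, separated on 10% SDS-PAGE and transferred to nitrocellulose. Probed for ERα (F10 antibody) and β-actin. Band levels expressed as percent of vehicle.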
For orientation: A western blot detects proteins with antibodies after separation by electrophoresis.

Experiment [4] deals with T1, full-length human estrogen receptor alpha (ERα) (Homo sapiens, UniProt P03372).
T1 sequence (P03372 1-595): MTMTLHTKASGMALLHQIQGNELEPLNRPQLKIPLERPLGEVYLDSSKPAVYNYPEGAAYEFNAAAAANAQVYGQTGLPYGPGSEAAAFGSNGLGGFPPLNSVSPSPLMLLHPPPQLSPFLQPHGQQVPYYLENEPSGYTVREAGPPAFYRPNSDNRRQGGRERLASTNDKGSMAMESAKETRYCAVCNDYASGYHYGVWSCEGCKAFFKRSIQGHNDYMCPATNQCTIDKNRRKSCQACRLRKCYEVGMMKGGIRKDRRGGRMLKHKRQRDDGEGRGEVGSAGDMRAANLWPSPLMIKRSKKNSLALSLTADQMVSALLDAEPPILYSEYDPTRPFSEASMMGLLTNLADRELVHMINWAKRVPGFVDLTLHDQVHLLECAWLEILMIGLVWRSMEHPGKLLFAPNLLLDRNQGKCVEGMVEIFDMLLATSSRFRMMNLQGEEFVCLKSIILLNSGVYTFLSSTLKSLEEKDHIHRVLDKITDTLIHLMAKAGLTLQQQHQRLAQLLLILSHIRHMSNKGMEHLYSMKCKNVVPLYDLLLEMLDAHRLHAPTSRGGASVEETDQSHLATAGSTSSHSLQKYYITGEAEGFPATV
The following applies: cited from earlier work.

“Also recorded” adds a separate entry of the source.

As for `O=C(O)/C=C/c1ccc(C(=C2C3CC4CC(C3)CC2C4)c2ccc(O)cc2)cc1` [Compound 5, (E)-3-(4-(((1r,3r,5R,7S)-Adamantan-2-ylidene)(4-hydroxyphenyl)methyl)phenyl)acrylic acid], in experiment [1], the IC50 amounted to 31 nM.

Take `CCCCCC(=O)/C=C/c1ccc(C(=C2C3CC4CC(C3)CC2C4)c2ccc(O)cc2)cc1` [Compound 6, (E)-1-(4-(((1r,3r,5R,7S)-Adamantan-2-ylidene)(4-hydroxyphenyl)methyl)phenyl)oct-1-en-3-one]: the “Cell proliferation (CP), percent of vehicle control (antiproliferative efficacy)” value (“Cell proliferation (CP), percent” for short) in experiment [1] is listed as “some efficacy”. Besides, the “ERα level, percent of vehicle control (ERα downregulating efficacy)” value (shortened to “ERα level, percent of vehicle control”) in experiment [2] is given as “some efficacy”.

Consider `COC(=O)/C=C/c1ccc(C(=C2C3CC4CC(C3)CC2C4)c2ccc(O)cc2)cc1` [Compound 7, Methyl (E)-3-(4-(((1r,3r,5R,7S)-Adamantan-2-ylidene)(4-hydroxyphenyl)methyl)phenyl) acrylate], for which the “Cell proliferation (CP), percent” value in experiment [1] was “no anti-proliferative activity”.

`CCCCOC(=O)/C=C/c1ccc(C(=C2C3CC4CC(C3)CC2C4)c2ccc(O)cc2)cc1` [Compound 9, Butyl (E)-3-(4-(((1r,3r,5R,7S)-Adamantan-2-ylidene)(4-hydroxyphenyl)methyl)phenyl) acrylate]: the “ERα level, percent of vehicle control” value in experiment [2] was “good to very good”.

With `CC(C)CCCCCOC(=O)/C=C/c1ccc(C(=C2C3CC4CC(C3)CC2C4)c2ccc(O)cc2)cc1` [Compound 10, 6-Methylheptyl (E)-3-(4-(((1r,3r,5R,7S)-Adamantan-2-ylidene)(4-hydroxyphenyl)methyl)phenyl)acrylate], the “Cell proliferation (CP), percent” value in experiment [1] is “no anti-proliferative activity”. In experiment [2], the “ERα level, percent of vehicle control” value is given as “good to very good”.

Regarding `O=C(/C=C/c1ccc(C(=C2C3CC4CC(C3)CC2C4)c2ccc(O)cc2)cc1)OCCCCO` [Compound 13, 4-Hydroxybutyl (E)-3-(4-(((1r,3r,5R,7S)-Adamantan-2-ylidene)(4-hydroxyphenyl)methyl)phenyl)acrylate], the “ERα level, percent of vehicle control” value in experiment [2] is on record as “good to very good”.

As to `N#C/C=C/c1ccc(C(=C2C3CC4CC(C3)CC2C4)c2ccc(O)cc2)cc1` [Compound 14, (E)-3-(4-(((1r,3r,5R,7S)-Adamantan-2-ylidene)(4-hydroxyphenyl)methyl)phenyl) acrylonitrile], the “Cell proliferation (CP), percent” value in experiment [1] is listed as “matching that of vehicle control; also recorded: no anti-proliferative activity”. Besides, the “ERα level, percent of vehicle control” value in experiment [2] was “very effective”.

In the case of `CCCNS(=O)(=O)/C=C/c1ccc(C(=C2C3CC4CC(C3)CC2C4)c2ccc(O)cc2)cc1` [Compound 15, (E)-2-(4-(((1r,3r,5R,7S)-Adamantan-2-ylidene)(4-hydroxyphenyl)methyl)phenyl)-N-propylethene-1-sulfonamide], in experiment [1], the “Cell proliferation (CP), percent” value is recorded as “only modest”. For the same compound, the “ERα level, percent of vehicle control” value in experiment [2] is reported as “only modest”.

In the case of `NC(=O)/C=C/c1ccc(C(=C2C3CC4CC(C3)CC2C4)c2ccc(O)cc2)cc1` [Compound 16, (E)-3-(4-(((1r,3r,5R,7S)-Adamantan-2-ylidene)(4-hydroxyphenyl)methyl)phenyl)acrylamide], the “Cell proliferation (CP), percent” value in experiment [1] is recorded as “Least good”. For the same compound, in experiment [2], the “ERα level, percent of vehicle control” value was “Least good”.

For the compound `CCCCNC(=O)/C=C/c1ccc(C(=C2C3CC4CC(C3)CC2C4)c2ccc(O)cc2)cc1` [Compound 18, (E)-3-(4-(((1r,3r,5R,7S)-Adamantan-2-ylidene)(4-hydroxyphenyl)methyl)phenyl)-N-butylacrylamide], the “Cell proliferation (CP), percent” value in experiment [1] is “good efficacies”. In experiment [2], the “ERα level, percent of vehicle control” value is “good efficacies”.

Turning to `O=C(/C=C/c1ccc(C(=C2C3CC4CC(C3)CC2C4)c2ccc(O)cc2)cc1)NCCO` [Compound 20, (E)-3-(4-(((1r,3r,5R,7S)-Adamantan-2-ylidene)(4-hydroxyphenyl)methyl)phenyl)-N-(2-hydroxyethyl)acrylamide], in experiment [1], the IC50 was 2.4 nM and the “Cell proliferation (CP), percent” value is given as “impressive efficacies”. In addition, in experiment [2], the “ERα level, percent of vehicle control” value is “impressive efficacies”.

For `O=C(/C=C/c1ccc(C(=C2C3CC4CC(C3)CC2C4)c2ccc(O)cc2)cc1)NCCCO` [Compound 21, (E)-3-(4-(((1r,3r,5R,7S)-Adamantan-2-ylidene)(4-hydroxyphenyl)methyl)phenyl)-N-(3-hydroxypropyl)acrylamide], in experiment [1], the IC50 was 1.9 nM and the “Cell proliferation (CP), percent” value was “equivalent to that of the parent acid 5; also recorded: comparable to that of fulvestrant”. Further, the “ERα level, percent of vehicle control” value in experiment [2] was “good and similar to that of the parent 5; also recorded: comparable to that of fulvestrant”.

Regarding `O=C(/C=C/c1ccc(C(=C2C3CC4CC(C3)CC2C4)c2ccc(O)cc2)cc1)NCCCCCO` [Compound 23, (E)-3-(4-(((1r,3r,5R,7S)-Adamantan-2-ylidene)(4-hydroxyphenyl)methyl)phenyl)-N-(5-hydroxypentyl)acrylamide], in experiment [1], the IC50 is 10 nM and the “Cell proliferation (CP), percent” value was “equivalent to that of the parent acid 5”. Further, in experiment [2], the “ERα level, percent of vehicle control” value was “good and similar to that of the parent 5”.

`NCCNC(=O)/C=C/c1ccc(C(=C2C3CC4CC(C3)CC2C4)c2ccc(O)cc2)cc1` [Compound 24, (E)-3-(4-(((1r,3r,5R,7S)-Adamantan-2-ylidene)(4-hydroxyphenyl)methyl)phenyl)-N-(2-aminoethyl)acrylamide]: the IC50 in experiment [1] stood at 10 nM.

In the case of `NCCCNC(=O)/C=C/c1ccc(C(=C2C3CC4CC(C3)CC2C4)c2ccc(O)cc2)cc1` [Compound 25, (E)-3-(4-(((1r,3r,5R,7S)-Adamantan-2-ylidene)(4-hydroxyphenyl)methyl)phenyl)-N-(3-aminopropyl)acrylamide], in experiment [2], the “ERα level, percent of vehicle control” value is reported as “good”.

Regarding `NCCCCNC(=O)/C=C/c1ccc(C(=C2C3CC4CC(C3)CC2C4)c2ccc(O)cc2)cc1` [Compound 26, (E)-3-(4-(((1r,3r,5R,7S)-Adamantan-2-ylidene)(4-hydroxyphenyl)methyl)phenyl)-N-(4-aminobutyl)acrylamide], the “ERα level, percent of vehicle control” value in experiment [2] was “good”.

Turning to `O=C(/C=C/c1ccc(C(=C2C3CC4CC(C3)CC2C4)c2ccc(O)cc2)cc1)NCC(F)(F)F` [Compound 28, (E)-3-(4-(((1r,3r,5R,7S)-Adamantan-2-ylidene)(4-hydroxyphenyl)methyl)phenyl)-N-(2,2,2-trifluoroethyl)acrylamide], the “Cell proliferation (CP), percent” value in experiment [1] is “Least good”. Besides, in experiment [2], the “ERα level, percent of vehicle control” value is “Least good”.

`CCCCN(C)C(=O)/C=C/c1ccc(C(=C2C3CC4CC(C3)CC2C4)c2ccc(O)cc2)cc1` [Compound 29, (E)-3-(4-(((1r,3r,5R,7S)-Adamantan-2-ylidene)(4-hydroxyphenyl)methyl)phenyl)-N-butyl-N-methylacrylamide]: the “Cell proliferation (CP), percent” value in experiment [1] is listed as “very poor efficacies”. The “ERα level, percent of vehicle control” value in experiment [2] was “very poor efficacies”.

With `O=C(/C=C/c1ccc(C(=C2C3CC4CC(C3)CC2C4)c2ccc(O)cc2)cc1)N(CCO)CCO` [Compound 31, (E)-3-(4-(((1r,3r,5R,7S)-Adamantan-2-ylidene)(4-hydroxyphenyl)methyl)phenyl)-N,N-bis(2-hydroxyethyl)acrylamide], the “Cell proliferation (CP), percent” value in experiment [1] is listed as “relatively unimpressive”. Also, the “ERα level, percent of vehicle control” value in experiment [2] is reported as “relatively unimpressive”.

For `C[C@]12CC[C@@H]3c4ccc(O)cc4C[C@@H](CCCCCCCCC[S+]([O-])CCCC(F)(F)C(F)(F)F)[C@H]3[C@@H]1CC[C@@H]2O` (some centres unmarked) [Fulvestrant, fulvestrant, reference compound], in experiment [2], the “ERα level, percent of vehicle control” value stood at 20%.

With `CC/C(=C(\c1ccc(O)cc1)c1ccc(OCCN(C)C)cc1)c1ccccc1` [hydroxytamoxifen, 4-hydroxytamoxifen], the “effect on cellular ERα level (Western blot)” value in experiment [3] is on record as “upregulate ERα levels”.

As for `Oc1ccc(C(=C2C3CC4CC(C3)CC2C4)c2ccc(O)cc2)cc1` [parent bisphenolic adamantyl-core], the “binding affinity for ERα, fold higher than that of estradiol (E2)” value in experiment [4] was “ca. 3 fold”. Further, the Ki in experiment [4] (read-out: Ki for ERα, corresponds to the affinity relative to E2) is 0.07 nM.

By IC50 is commonly meant the concentration at which inhibition is half-maximal. What is called Ki is a dissociation constant, usually derived from enzyme kinetics or from competition with a known ligand.
